# Legend:
# Schistosoma mansoni [1] = assay: Antischistosomal activity against Schistosoma mansoni NTS incubated for 72 hrs; format: functional, organism-based
# In short: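 NTS from mechanically transformed cercariae (Liberian strain), 100 per well in Medium 199 + 5% iFCS, penicillin/streptomycin, preincubated 12–24 h at 37°C, 5% CO2. Exposed to 0.37–90 μg/ml (threefold steps) for 72 h. Scored microscopically on a viability scale (death, motility, morphology). DMSO control; duplicates, at least three experiments; IC50 from viability scores.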
# Schistosoma mansoni [2] = assay: Antischistosomal activity against adult Schistosoma mansoni schistosomes incubated for 72 hrs; format: functional, organism-based
# L6 = assay: Cytotoxicity against rat L6 cells incubated for […] hrs by Alamar blue assay; format: cell-based
# [3] = Selectivity index, ratio of IC50 for rat L6 cells to IC50 for adult Schistosoma mansoni schistosomes
# In short: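 Ratio of L6 IC50 to adult S. mansoni IC50, both from the assays above.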
# Schistosoma mansoni [4] = assay: Antischistosomal activity against adult Schistosoma mansoni infected NMRI mouse adult infection model assessed as reduction in total worm burden at 400 mg/kg administered as single dose starting from 49 days post infection; format: functional; parameters: scale not given: the % may be the effect or the level left
# In short: (§1)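 Mice infected subcutaneously with ~100 S. mansoni cercariae (Liberian strain). At day 49 post infection, groups of 4 NMRI mice received a single oral 400 mg/kg dose; 8–10 untreated controls. Total and female worm burden reductions calculated against untreated controls.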
# Schistosoma mansoni [5] = assay: Antischistosomal activity against adult Schistosoma mansoni infected NMRI mouse adult infection model assessed as reduction in female worm burden at 400 mg/kg administered as single dose starting from 49 days post infection; format: functional; parameters: scale not given: the % may be the effect or the level left; in short: as §1
# Schistosoma mansoni [6] = assay: Antischistosomal activity against adult Schistosoma mansoni schistosomes incubated for 72 hrs in presence of 120 uM Fe(3)-hemin; format: functional, organism-based
# In short: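 Adult worm motility assay in RPMI 1640 + 5% iFCS at 1.1–30 μg/ml. Fe(III)-hemin held at 120 μM final throughout exposure; hemin stock 1.5 mM in dilute NaOH/PBS pH 7.4. Motility scored, IC50 determined at 72 h. At least three experiments.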
# HeLa = assay: Cytotoxicity against human HeLa cells incubated for 48 hrs by resazurin dye reduction assay; format: cell-based
# MRC5 = assay: Cytotoxicity against human MRC5 cells incubated for 48 hrs by resazurin dye reduction assay; format: cell-based; details: MRC5, 48 h
# [7] = Selectivity index, ratio of IC50 for human MRC5 cells to IC50 for human HeLa cells; format: cell-based; details: MRC5 cells versus HeLa cells, read-out: Ratio IC50
# Schistosoma mansoni [8] = assay: Antischistosomal activity against adult Schistosoma mansoni infected NMRI mouse juvenile infection model assessed as reduction in total worm burden at 400 mg/kg administered as single dose starting from 21 days post infection; format: functional; parameters: scale not given: the % may be the effect or the level left
# In short: (§2)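 Juvenile model: NMRI mice infected with ~100 cercariae were given a single oral 400 mg/kg dose on day 21 post infection. Dissected four weeks after treatment, worms sexed and counted. Total and female burden reductions calculated against untreated controls.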
# Schistosoma mansoni [9] = assay: Antischistosomal activity against adult Schistosoma mansoni infected NMRI mouse juvenile infection model assessed as reduction in female worm burden at 400 mg/kg administered as single dose starting from 21 days post infection; format: functional; parameters: scale not given: the % may be the effect or the level left; in short: as §2
smiles,measurement,setting,value
C[C@]12OO[C@](C)(OO1)C2CCC(=O)N1CCCCCC1 (stereo not given in full),IC50,Schistosoma mansoni [1],5.5 µM
same,IC50,Schistosoma mansoni [2],50.1 µM
C[C@]12OO[C@](C)(OO1)C2CCC(=O)NCCc1ccccc1 (stereo not given in full),IC50,Schistosoma mansoni [1],6.1 µM
same,IC50,Schistosoma mansoni [2],65.6 µM
C[C@]12OO[C@](C)(OO1)C2CCC(=O)N1CCCCC1 (stereo not given in full),IC50,Schistosoma mansoni [1],6.6 µM
same,IC50,Schistosoma mansoni [2],> 111 µM
CC(c1ccc2ccccc2c1)C1[C@]2(C)OO[C@@]1(C)OO2 (stereo not given in full),IC50,Schistosoma mansoni [1],7.1 µM
same,IC50,Schistosoma mansoni [2],35.5 µM
C[C@]12OO[C@](C)(OO1)C2CCC(=O)NC1CCCCC1 (stereo not given in full),IC50,Schistosoma mansoni [1],8.9 µM
same,IC50,Schistosoma mansoni [2],66.6 µM
C[C@]12OO[C@](C)(OO1)C2CCC(=O)N1CCOCC1 (stereo not given in full),IC50,Schistosoma mansoni [1],10.7 µM
same,IC50,Schistosoma mansoni [2],36.9 µM
C[C@]12OO[C@](C)(OO1)C2CCC(=O)NCc1ccccc1 (stereo not given in full),IC50,Schistosoma mansoni [1],10.9 µM
same,IC50,Schistosoma mansoni [2],> 102 µM
CCOC(=O)CNC(=O)CCC1[C@]2(C)OO[C@@]1(C)OO2 (stereo not given in full),IC50,Schistosoma mansoni [1],11.7 µM
same,IC50,Schistosoma mansoni [2],> 104 µM
C[C@]12OO[C@](C)(OO1)C2CCC(=O)N1CCCC1 (stereo not given in full),IC50,Schistosoma mansoni [1],13.9 µM
same,IC50,Schistosoma mansoni [2],> 117 µM
CC(C)NC(=O)CCC1[C@]2(C)OO[C@@]1(C)OO2 (stereo not given in full),IC50,Schistosoma mansoni [1],25.6 µM
CC12CCC3[C@@](C)(OO[C@]3(c3ccc(Br)cc3)O1)O2,IC50,Schistosoma mansoni [1],1.7 µM
same,IC50,Schistosoma mansoni [2],8.7 µM
same,IC50,L6,8.2 µM
same,Ratio IC50,[3],0.9
same,Activity,Schistosoma mansoni [4],31.3%
same,Activity,Schistosoma mansoni [5],36.4%
CCOC(=O)CCC12CCC3(C)O[C@]1(C)OO[C@]2(C)O3,IC50,Schistosoma mansoni [1],3.5 µM
same,IC50,Schistosoma mansoni [2],> 105 µM
same,IC50,Schistosoma mansoni [6],92.2 µM
Cc1ccc(CC23CCC4(C)O[C@]2(C)OO[C@]3(C)O4)cc1,IC50,Schistosoma mansoni [1],4.5 µM
same,IC50,Schistosoma mansoni [2],> 103 µM
same,IC50,Schistosoma mansoni [6],13.4 µM
same,IC50,L6,> 103 µM
same,Ratio IC50,[3],>7.7
same,Activity,Schistosoma mansoni [4],0%
same,Activity,Schistosoma mansoni [5],0%
C#CCC12CCC3(C)O[C@]1(C)OO[C@]2(C)O3,IC50,Schistosoma mansoni [1],8.1 µM
same,IC50,Schistosoma mansoni [2],82.4 µM
CC12CCC3(Cc4ccc([N+](=O)[O-])cc4)[C@@](C)(OO[C@]3(C)O1)O2,IC50,Schistosoma mansoni [1],9 µM
same,IC50,Schistosoma mansoni [2],12.2 µM
same,IC50,L6,> 93 µM
same,Ratio IC50,[3],>7.6
same,Activity,Schistosoma mansoni [4],4.7%
same,Activity,Schistosoma mansoni [5],9.6%
CC12CCC3[C@@](C)(OO[C@]3(C)O1)O2,IC50,Schistosoma mansoni [1],9 µM
same,IC50,Schistosoma mansoni [2],19.2 µM
CC12CCC3[C@@](C)(OO[C@]3(c3ccccc3)O1)O2,IC50,Schistosoma mansoni [1],9.3 µM
same,IC50,Schistosoma mansoni [2],7.7 µM
same,IC50,L6,10.3 µM
same,Ratio IC50,[3],1.3
same,Activity,Schistosoma mansoni [4],6.5%
same,Activity,Schistosoma mansoni [5],15.2%
CC12CCC3(Cc4ccccc4)[C@@](C)(OO[C@]3(C)O1)O2,IC50,Schistosoma mansoni [1],13.4 µM
same,IC50,Schistosoma mansoni [2],> 109 µM
COc1ccc([C@]23OO[C@@]4(C)OC(C)(CCC42)O3)cc1,IC50,Schistosoma mansoni [1],14.4 µM
same,IC50,Schistosoma mansoni [2],11.7 µM
same,IC50,L6,58.3 µM
same,Ratio IC50,[3],4.9
same,IC50,HeLa,6 µM
same,IC50,MRC5,12.4 µM
same,selectivity ratio,[7],2
same,Activity,Schistosoma mansoni [4],82.8%
same,Activity,Schistosoma mansoni [5],82.9%
same,Activity,Schistosoma mansoni [8],18.9%
same,Activity,Schistosoma mansoni [9],27.3%
C=CCC12CCC3(C)O[C@]1(C)OO[C@]2(C)O3,IC50,Schistosoma mansoni [1],15.6 µM
CC12CCC3[C@@](C)(OO[C@]3(c3ccc(Cl)cc3)O1)O2,IC50,Schistosoma mansoni [1],16 µM
CCCCC12CCC3(C)O[C@]1(C)OO[C@]2(C)O3,IC50,Schistosoma mansoni [1],22.3 µM
CC12CCC3(CC4CO4)[C@@](C)(OO[C@]3(C)O1)O2 (stereo not given in full),IC50,Schistosoma mansoni [1],22.5 µM
Cc1ccc([C@]23OO[C@@]4(C)OC(C)(CCC42)O3)cc1,IC50,Schistosoma mansoni [1],45.3 µM
CC12CCC3(C)[C@@](C)(OO[C@]3(C)O1)O2,IC50,Schistosoma mansoni [1],180 µM
CC12CCC3(CCC(=O)NC45CC6CC(CC(C6)C4)C5)[C@@](C)(OO[C@]3(C)O1)O2,IC50,Schistosoma mansoni [1],213 µM
CC12CCC3(CCC(=O)N4CCOCC4)[C@@](C)(OO[C@]3(C)O1)O2,IC50,Schistosoma mansoni [1],> 287 µM
CC12CCC3(CCC(=O)O)[C@@](C)(OO[C@]3(C)O1)O2,IC50,Schistosoma mansoni [1],> 348 µM
CC12CCC3(CCC#N)[C@@](C)(OO[C@]3(C)O1)O2,IC50,Schistosoma mansoni [1],> 376 µM
C1COC(OOC23CC4CC(CC(C4)C2)C3)C1 (stereo not given),IC50,Schistosoma mansoni [1],> 126 µM
CCOC(=O)CCC(OOC(C)(C)C)(C(C)=O)C(C)=O,IC50,Schistosoma mansoni [1],> 104 µM
CC(=O)C(C)(OOC(C)(C)C)C(C)=O,IC50,Schistosoma mansoni [1],> 795 µM
CCOC(=O)C(Cc1ccccc1)(OOC(C)(C)C)C(C)=O (stereo not given),IC50,Schistosoma mansoni [1],15.1 µM
CCCCC(OOC(C)(C)C)(C(C)=O)C(=O)OCC (stereo not given),IC50,Schistosoma mansoni [1],26.5 µM
CCOC(=O)C(CCC#N)(OOC(C)(C)C)C(C)=O (stereo not given),IC50,Schistosoma mansoni [1],> 111 µM
CCOC(=O)C(Cc1ccccc1)(OOC(C)(C)C)C(=O)OCC,IC50,Schistosoma mansoni [1],14.6 µM
same,IC50,Schistosoma mansoni [2],59.1 µM
CCOC(=O)C(C#N)(Cc1ccc(Cl)cc1)OOC(C)(C)C (stereo not given),IC50,Schistosoma mansoni [1],9 µM
same,IC50,Schistosoma mansoni [2],> 127 µM
CCOC(=O)C(C#N)(CC(C)=O)OOC(C)(C)C (stereo not given),IC50,Schistosoma mansoni [1],37.8 µM
C=CCC(C#N)(OOC(C)(C)C)C(=O)OCC (stereo not given),IC50,Schistosoma mansoni [1],43.2 µM
CCOC(=O)C(C#N)(Cc1ccccc1)OOC(C)(C)C (stereo not given),IC50,Schistosoma mansoni [1],67.7 µM
CC(C)(C)OOC(C#N)(C#N)Cc1ccc(Cl)cc1,IC50,Schistosoma mansoni [1],3.9 µM
same,IC50,Schistosoma mansoni [2],19.3 µM
same,IC50,Schistosoma mansoni [6],17.9 µM
CC(C)(C)OOC(C#N)(C#N)Cc1ccccc1,IC50,Schistosoma mansoni [1],5 µM
same,IC50,Schistosoma mansoni [2],14.7 µM
same,IC50,L6,99 µM
same,Ratio IC50,[3],6.4
same,Activity,Schistosoma mansoni [4],0%
same,Activity,Schistosoma mansoni [5],0%
COc1ccc(CC(C#N)(C#N)OOC(C)(C)C)cc1,IC50,Schistosoma mansoni [1],8 µM
same,IC50,Schistosoma mansoni [2],40.6 µM
CC(C)(C)OOC(C#N)(C#N)C1CCCC1,IC50,Schistosoma mansoni [1],10.7 µM
same,IC50,Schistosoma mansoni [2],123 µM
CCOC(=O)CC(C)C(C#N)(C#N)OOC(C)(C)C (stereo not given),IC50,Schistosoma mansoni [1],157 µM
CC(C)C(C#N)(C#N)OOC(C)(C)C,IC50,Schistosoma mansoni [1],293 µM
C[C@]12OO[C@](C)(OO1)C2C12CC3CC(CC(C3)C1)C2 (stereo not given in full),IC50,Schistosoma mansoni [1],0.1 µM
same,IC50,Schistosoma mansoni [2],0.3 µM
same,IC50,L6,1.7 µM
same,Ratio IC50,[3],5.7
same,IC50,HeLa,0.4 µM
same,IC50,MRC5,1.2 µM
same,selectivity ratio,[7],2
same,Activity,Schistosoma mansoni [4],75.4%
same,Activity,Schistosoma mansoni [5],77.8%
same,Activity,Schistosoma mansoni [8],43.1%
same,Activity,Schistosoma mansoni [9],50%
CC(c1ccc(Cl)cc1)C1[C@]2(C)OO[C@@]1(C)OO2 (stereo not given in full),IC50,Schistosoma mansoni [1],0.4 µM
same,IC50,Schistosoma mansoni [2],35.5 µM
same,IC50,Schistosoma mansoni [6],25.3 µM
Cc1ccc(C(C)C2[C@]3(C)OO[C@@]2(C)OO3)cc1 (stereo not given in full),IC50,Schistosoma mansoni [1],0.6 µM
same,IC50,Schistosoma mansoni [2],30.9 µM
same,IC50,Schistosoma mansoni [6],41.2 µM
C[C@]12OO[C@](C)(OO1)C2CCC(=O)NC12CC3CC(CC(C3)C1)C2 (stereo not given in full),IC50,Schistosoma mansoni [1],0.8 µM
same,IC50,Schistosoma mansoni [2],33.3 µM
same,IC50,Schistosoma mansoni [6],39.3 µM
CC(c1ccc(Br)cc1)C1[C@]2(C)OO[C@@]1(C)OO2 (stereo not given in full),IC50,Schistosoma mansoni [1],1 µM
same,IC50,Schistosoma mansoni [2],33.6 µM
same,IC50,Schistosoma mansoni [6],47.7 µM
CC(c1ccccc1)C1[C@]2(C)OO[C@@]1(C)OO2 (stereo not given in full),IC50,Schistosoma mansoni [1],1.1 µM
same,IC50,Schistosoma mansoni [2],18.8 µM
same,IC50,Schistosoma mansoni [6],12.9 µM
same,IC50,L6,2.2 µM
same,Ratio IC50,[3],0.1
same,Activity,Schistosoma mansoni [4],5%
same,Activity,Schistosoma mansoni [5],4.6%
Cc1ccc(CC2[C@]3(C)OO[C@@]2(C)OO3)cc1 (stereo not given in full),IC50,Schistosoma mansoni [1],1.2 µM
same,IC50,Schistosoma mansoni [2],40 µM
same,IC50,Schistosoma mansoni [6],> 127 µM
C[C@H]1[C@H](OC(=O)CCC(=O)O)O[C@@H]2O[C@@]3(C)CC[C@H]4[C@H](C)CC[C@@H]1[C@@]24OO3 [ARTESUNATE],IC50,Schistosoma mansoni [1],4.97 µM
same,IC50,Schistosoma mansoni [2],38.7 µM
same,IC50,Schistosoma mansoni [6],38.7 µM
same,IC50,L6,1.5 µM
same,Ratio IC50,[3],0.04
same,IC50,HeLa,3.2 µM
same,IC50,MRC5,6.8 µM
same,selectivity ratio,[7],2
O=C(C1CCCCC1)N1CC(=O)N2CCc3ccccc3C2C1 (stereo not given) [PRAZIQUANTEL],IC50,Schistosoma mansoni [1],2.2 µM
same,IC50,L6,> 96 µM

# Reference: ChEMBL document CHEMBL2169849, “Identification of antischistosomal leads by evaluating bridged 1,2,4,5-tetraoxanes, alphaperoxides, and tricyclic monoperoxides” (J Med Chem, 2012)
